# LMPTP block: LMPTP (human) inhibition. P24666. recombinant LMPTP-A, OMFP fluorogenic substrate, fluorescence intensity. inhibition, % at 20 µM. 360,000 tested, 0.22% active. AID 651560;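 active means compounds that cut the enzyme signal by at least half of the control window in the single-dose screen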
# Target sequence (P24666 whole entry, looked up): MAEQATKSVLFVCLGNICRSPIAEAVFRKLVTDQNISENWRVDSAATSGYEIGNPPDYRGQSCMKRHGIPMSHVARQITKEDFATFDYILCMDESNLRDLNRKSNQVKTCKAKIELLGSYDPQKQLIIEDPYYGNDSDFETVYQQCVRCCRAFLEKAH
#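 Assay system: LMPTP-A phosphatase enzyme | Input: 0.625 nM enzyme | Also added: Fluorogenic phosphatase substrate OMFP at 400 µM final | Compound dosing: One test concentration per compound, 20 µM, with 3% DMSO overall | Schedule: 50 min enzyme reaction at room temperature, protected from light | Signal: Fluorescence intensity | Benchmarks: no-enzyme and uninhibited controls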
# STEP block: STEP (human) phosphatase inhibition. recombinant STEP, OMFP fluorogenic substrate, fluorescence. 360,000 tested, 0.25% active. inhibition, % at 20 µM. P54829;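 active means inhibition at 20 µM, scaled per plate between control wells, above about 37%, limit read from the data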
#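 Material: STEP (striatal-enriched tyrosine phosphatase) enzyme, cell-free | Medium: 50 mM Bis-Tris pH 6.0 with 2.5 mM DTT and 0.005% Tween 20 | Read-out: Percent inhibition scaled to no-enzyme and uninhibited-enzyme controls, plate-pattern corrected | Signal: Fluorescence read at 480 nm ex / 540 nm em | Times: 20 min reaction, room temperature, in the dark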
# DNMT1 inh: blocks human DNA methyltransferase DNMT1. P26358. DNMT1 molecular beacon, Hinp1I cleavage, fluorescence. inhibition (reported as % activation of signal), % at 10 µM. 360,000 tested, 0.83% active. AID 588458; in the data active means inhibition above about 50%
# Scp1 inh: Scp-1 (human) phosphatase inhibition; Q9GZU7; Recombinant Scp1, phosphopeptide, malachite green phosphate absorbance; inhibition, % at 20 µM; 340,000 tested, 0.88% active;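 active means inhibition above about 50% at 20 µM, limit read from the data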
#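 assay system = SCP-1 phosphatase catalytic domain, residues 76-261 | buffer or medium = 50 mM Tris acetate pH 5.5, 0.005% Tween-20, 10 mM MgCl2 | incubation = enzyme reaction 45 min at room temperature, colour 5 min, stabilisation 30 min | signal = Phosphate-binding colour reagent, absorbance read at 630 nm | measure = % inhibition at 20 µM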
# Rpn11 block: Rpn11 (human) deubiquitinase inhibition; O00487; human 26S proteasome, Ub4-pepOG fluorescence polarization; 20S core pre-blocked with epoxomicin; inhibition, % at 20 µM; 360,000 tested, 0.59% active;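 active means inhibition at 20 µM, scaled to each plate's controls, above about 33%, limit read from the data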
# Target sequence (O00487 whole entry, looked up): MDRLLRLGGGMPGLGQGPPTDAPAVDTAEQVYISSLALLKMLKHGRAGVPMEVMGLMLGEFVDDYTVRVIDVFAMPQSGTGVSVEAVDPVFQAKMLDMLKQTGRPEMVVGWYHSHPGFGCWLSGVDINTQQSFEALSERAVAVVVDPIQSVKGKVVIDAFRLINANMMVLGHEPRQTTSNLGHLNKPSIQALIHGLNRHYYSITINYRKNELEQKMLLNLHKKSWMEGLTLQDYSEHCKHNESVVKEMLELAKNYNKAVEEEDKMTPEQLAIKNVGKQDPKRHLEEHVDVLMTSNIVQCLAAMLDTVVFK
# SUMO1-SIM PPI: modulators of human SUMO1-mediated protein-protein interactions. P63165. SUMO1 binding to a labelled peptide, TR-FRET, 1 h. inhibition, % at 20 µM. 360,000 tested, 0.33% active; in the data active means inhibition above about 37%
# Target sequence (P63165 whole entry, looked up): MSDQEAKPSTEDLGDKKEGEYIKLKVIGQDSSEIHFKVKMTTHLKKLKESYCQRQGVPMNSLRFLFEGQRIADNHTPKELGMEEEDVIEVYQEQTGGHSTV
# STEP inh conf: confirmation of human STEP phosphatase inhibitors; shares compounds with STEP block; inhibition, % at 20 µM; recombinant STEP, OMFP fluorogenic substrate, fluorescence; 520 tested, 32% active; call rule not given here
# A number is an active result; 0 = inactive; - = not tested or not shown. Hits are enriched below; roughly 2.3% of the tested compounds scored in any of these assays.
SMILES,LMPTP block,STEP block,DNMT1 inh,Scp1 inh,Rpn11 block,SUMO1-SIM PPI,STEP inh conf
Cc1cc(C)nc(NS(=O)(=O)c2ccc(NC(=O)CCC(=O)O)cc2)n1,0,0,0,0,0,0,-
CCN1CCN(C(=S)c2ccc(Cl)cc2)CC1,0,95.0,0,0,0,0,63.3
CC(=O)c1sc(NC(=O)c2ccc(F)c(F)c2)nc1C,0,57.7,0,0,0,0,0
Cn1c(CSc2ncccn2)nnc1SCC(=O)N1CCCc2ccccc21,0,52.6,0,0,0,0,0
CN(Cc1ccc(F)cc1)S(=O)(=O)c1nnc(NC(=O)c2ccccc2Br)s1,0,0,0,0,0,0,-
CCN1CCN(C(=S)c2ccc([N+](=O)[O-])cc2)CC1,0,61.7,0,0,0,0,0
CC(C)(C)C(=O)Nc1ccc(C(=O)Nc2cccc(Oc3ccc(C(=O)O)c(C(=O)O)c3)c2)cc1,0,60.3,0,0,0,0,81.7
CCC(C(=O)Nc1cccc(C(=O)O)c1C)c1ccccc1 (stereo unspecified),0,0,0,0,0,0,-
C#CCOCCOCCOCCNc1nc(N2CCN(C(=O)[C@H]([C@@H](C)CC)n3cc(CCCN=C(N)N)nn3)CC2)nc(N2CCN(C(=O)[C@H]([C@@H](C)CC)n3cc(CCC(=O)O)nn3)CC2)n1,0,0,0,0,0,0,-
O=C(NCc1ccco1)C1CCN(C(=O)c2ccc(Cl)cc2Cl)CC1,0,56.1,0,0,0,0,0
CCCc1cnc(N2CCN(S(=O)(=O)c3cccs3)CC2)nc1,0,0,0,0,0,0,-
COc1cccc(-c2cc(C(=O)Nc3nc4ccccc4s3)c3ccccc3n2)c1,0,71.3,0,0,0,0,41.4
Cc1ccc(-c2cnc(-c3ccccc3C(=O)O)o2)cc1,0,0,0,0,0,0,-
O=C(O)c1ccc(/C=N/Nc2nc3ccccc3[nH]2)cc1,0,48.6,0,0,0,0,0
CCOc1ccc(NS(=O)(=O)c2ccc(C(=O)NCC(c3ccco3)N3CCCCC3)cc2)cc1 (stereo unspecified),0,0,0,-,0,0,-
Cn1ccsc1=NC(=O)c1ccc(S(C)(=O)=O)c([N+](=O)[O-])c1,0,0,0,0,0,0,-
COC(=O)c1c(NC(=O)CSc2ccccc2N)sc(C)c1C,0,0,0,0,0,0,-
COc1cc(C)c(NC(=S)Nc2cccc(Cl)c2C)cc1OC,0,48.2,0,0,0,0,0
O=C(NCCNC(=O)c1cc(Cl)ccc1Cl)c1cnccn1,0,0,0,0,0,0,-
COC(=O)CSc1ncnc2c(C)csc12,0,0,0,0,0,0,-
Cc1c(NC(=O)Nc2ccc(Cl)cc2Cl)c(=O)n(-c2ccccc2)n1C,0,0,0,0,0,0,-
CCC(C)(C(=O)NC1CCCC1)N(Cc1cccs1)C(=O)Cc1cccs1 (stereo unspecified),0,89.7,0,0,0,0,0
O=C(O)c1cccc(NC(=S)NC(NC(=O)c2cccc([N+](=O)[O-])c2)C(Cl)(Cl)Cl)c1 (stereo unspecified),0,62.8,0,0,0,97.8,0
CSc1ccc(C(=S)N2CCN(Cc3ccccc3)CC2)cc1,0,52.5,0,0,0,0,0
COc1ccc(N2CCN(C(=O)Oc3ccc([N+](=O)[O-])cc3)CC2)cc1,0,-,-,-,-,0,-
SMILES,LMPTP block,STEP block,DNMT1 inh,Scp1 inh,Rpn11 block,SUMO1-SIM PPI,STEP inh conf
CCOc1ccc(C(=S)N2CCN(C)CC2)cc1,0,81.2,0,0,0,0,48.2
CC(C)CN(C(=O)COC(=O)c1cccs1)c1c(N)n(Cc2ccccc2)c(=O)[nH]c1=O,0,0,0,-,0,0,-
COc1ccc(S(=O)(=O)N2CCOC2CNC(=O)C(=O)NCc2ccco2)cc1C (stereo unspecified),0,0,0,0,0,0,-
CCN(CC)C(=O)c1ccccc1NC(=O)c1ccccc1SC,0,42.8,0,0,0,0,0
COC(=O)c1ccc(COC(=O)CCc2nc(-c3ccccc3)c(-c3ccccc3)o2)cc1,0,37.6,0,0,0,0,0
Cc1ncc(CO)c2cc(C(=O)Nc3ccccc3Cl)c(=Nc3cccc(C(N)=O)c3)oc12,0,0,0,0,0,0,-
CC(=O)Nc1ccc(/C=C2\Sc3ccccc3C2=O)cc1,0,42.6,0,0,0,0,0
NC1=NC[C@H](Cc2ccccc2)N1CCc1cccc(F)c1,0,70.4,0,0,0,73.9,0
CCN1CCN(C(=S)c2ccc(SC)cc2)CC1,0,67.0,0,0,0,0,0
CCN1CCN(C(=S)c2ccc(OC)cc2)CC1,0,72.6,0,0,0,0,0
O=C(NC1CC1)C1CCN(c2ncccn2)CC1,0,0,0,0,0,0,-
COc1ccc(-c2csc(NC(C)c3nc4cc(C(F)(F)F)ccc4n3CCOCCO)n2)cc1 (stereo unspecified),0,43.7,0,0,0,0,0
COc1ccc(C(=O)CSc2nc3[nH]ncc3c(=O)[nH]2)cc1,0,0,0,0,0,0,-
Cc1ccc(NC(=O)CSc2nc3[nH]c(=O)cc(O)c3s2)c(Br)c1,0,0,0,0,0,0,-
COc1ccc(NC(=O)CCC(=O)c2ccc(-c3ccccc3)cc2)cc1,0,0,0,0,0,0,-
OCCN1CCN(C(=S)c2ccc(Cl)cc2)CC1,0,70.4,0,0,0,0,0
Cn1cc(P(=O)(N2CCOCC2)N2CCOCC2)cc1P(=S)(N1CCOCC1)N1CCOCC1,0,61.7,0,0,0,0,0
CCOc1ccc(CCNC(=O)CS(=O)(=O)Cc2nc(-c3ccc(OC)cc3)oc2C)cc1,0,44.0,0,0,0,0,19.5
CC1(C)C(=O)Nc2ccccc2N1C(=O)COc1ccc(C#N)cc1,0,0,0,0,0,0,-
O=C(O)CCCCCn1c(SCc2cc(=O)n3cc(Cl)ccc3n2)nc2ccsc2c1=O,0,64.6,0,0,0,0,0
O=C(O)/C=C/c1ccc(S(=O)(=O)NCc2cccnc2)cc1,0,0,0,0,0,0,-
CCOC(=O)N1CCN(Cc2ccc3ccccc3c2)CC1,0,0,0,0,0,0,-
O=C1NC(=Nc2cccnc2)S/C1=C\c1cccc(F)c1,0,57.0,0,0,0,0,0
